Results published in ChEMBL document CHEMBL1137716, “Novel modifications in the series of O-(2-phthalimidoethyl)-N-substituted thiocarbamates and their ring-opened congeners as non-nucleoside HIV-1 reverse transcriptase inhibitors” (Eur J Med Chem, 2009).
pEC50: −log10 of the molar value. Calls of active or inactive are those of the source. How the calls were made is not given here.

Tests used:
[1] = system: Human immunodeficiency virus 1; assay: Antiviral activity against HIV1 3B Y181C resistant mutant in human MT4 cells assessed as protection against viral induced cytopathogenicity by MTT assay; assay type: functional, organism-based; settings: Human immunodeficiency virus 1, 3B
Procedure, shortened: (§1)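 MT-4 cells infected with HIV-1 carrying the NNRTI-resistance mutation were assayed for protection from virus-induced cytopathogenicity, read out as cell viability by MTT. EC50 is the compound concentration giving 50% protection. Values are means of three separate experiments, with variation among triplicate samples under 10%. Efavirenz served as the reference.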

[2] = Selectivity index, ratio of CC50 for human MT4 cells to EC50 for HIV1 3B; assay type: toxicity, cell-based; settings: read-out: Ratio CC50/EC50
Procedure, shortened: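 Ratio of CC50 in mock-infected MT-4 cells to EC50 for protection from HIV-1 cytopathogenicity, both read by MTT method.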

[3] = Cytotoxicity against mock-infected human MT4 cells by MTT assay; assay type: cell-based
Procedure, shortened: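 Mock-infected MT-4 cells, tested in parallel with the antiviral assay; viability read by MTT method; CC50 is the concentration lowering viability by 50%; mean of three separate experiments, triplicate variation under 10%.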

[4] = system: Human immunodeficiency virus 1; assay: Antiviral activity against wild type HIV1 3B in human MT4 cells assessed as protection against viral induced cytopathogenicity by MTT assay; assay type: functional, organism-based; settings: Human immunodeficiency virus 1, 3B
Procedure, shortened: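 MT-4 cells infected with HIV-1; 50% protection from virus-induced cytopathogenicity read by MTT method; EC50 in micromolar; mean of three separate experiments, triplicate samples varying under 10%.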

[5] = system: Human immunodeficiency virus 1; assay: Antiviral activity against HIV1 3B Y181C/K103N double mutant in human MT4 cells assessed as protection against viral induced cytopathogenicity by MTT assay; assay type: functional, organism-based; procedure, shortened: as §1
[6] = system: Human immunodeficiency virus 1; assay: Antiviral activity against HIV1 3B K103R resistant mutant in human MT4 cells assessed as protection against viral induced cytopathogenicity by MTT assay; settings: Human immunodeficiency virus 1, 3B

Row | SMILES | pEC50 [1] | selectivity ratio [2] | CC50 [3] [µM] | pEC50 [4] | Activity [5] | pEC50 [6]
1 | Cc1ccc2c(c1)C(=O)N(CCOC(=S)Nc1ccc(I)cc1)C2=O | 5.05 | 8900 | 89 | 8.00 | inactive | 
2 | Cc1ccc2c(c1)C(=O)N(CCOC(=S)Nc1ccc(Cl)c([N+](=O)[O-])c1)C2=O | 4.52 | > 2000 | > 100 | 7.30 | inactive | 
3 | COc1ccc(NC(=S)OCCN2C(=O)c3ccc(C)cc3C2=O)cc1 | 4.36 | > 3330 | > 100 | 7.52 | inactive | 
4 | Cc1ccc(NC(=S)OC[C@@H](C)N2C(=O)c3ccccc3C2=O)cc1 | 5.05 | 1090 | 76 | 7.15 | inactive | 
5 | CCc1ccc(NC(=S)OCCN2C(=O)c3ccc(C)cc3C2=O)cc1 | 4.80 | 2150 | 43 | 7.70 | inactive | 
6 | O=C1c2ccccc2C(=O)N1CCOC(=S)Nc1ccc(Cl)c([N+](=O)[O-])c1 | 5.55 | > 2000 | > 100 | 7.30 | inactive | 
7 | C[C@H](COC(=S)Nc1ccc(Cl)cc1)NC(=O)c1ccccc1C(=O)O | 4.74 | > 333 | > 100 | 6.52 | inactive | 
8 | Cc1ccc2c(c1)C(=O)N(CCOC(=S)Nc1ccc(C#N)cc1)C2=O | 5.35 | 5700 | 57 | 8.00 | inactive | 
9 | C[C@H](COC(=S)Nc1ccc(Cl)cc1)N1C(=O)c2ccccc2C1=O | 5.89 | 4800 | 48 | 8.00 | inactive | 5.32
10 | Cc1ccc2c(c1)C(=O)N(CCOC(=S)Nc1ccc(F)cc1)C2=O | 4.17 | 3330 | 100 | 7.52 | inactive | 
11 | S=C(NCCc1ccccn1)Nc1ccc(Br)cn1 [TROVIRDINE] | 4.82 | 3000 |  | 7.70 |  | 
12 | COc1ccc(CCNC(=S)OCCNC(=O)c2ccccc2C(=O)O)cc1OC |  | 1.6 | 100 | 4.20 | inactive | 
13 | Cc1ccc2c(c1)C(=O)N(C(C)COC(=S)Nc1ccc(Cl)cc1)C2=O (racemic) | 5.40 | 567 | 34 | 7.22 | inactive | 
14 | CC(C)(C)CC(C)(C)NC(=S)OCCN1C(=O)c2ccccc2C1=O |  | > 1.7 | > 100 | 4.22 | inactive | 
15 | Cc1ccc(NC(=S)OC[C@H](C)NC(=O)c2ccccc2C(=O)O)cc1 |  | > 7.2 | > 100 | 4.86 | inactive | 
16 | COc1ccc(NC(=S)OCCN2C(=O)c3ccccc3C2=O)cc1OC |  | > 28.6 | > 100 | 5.46 | inactive | 
17 | O=C1c2ccccc2C(=O)N1CCOC(=S)Nc1c(Cl)cc(Cl)cc1Cl |  | > 10 | > 100 | 5.00 | inactive | 
18 | O=C1Nc2ccc(Cl)cc2[C@@](C#CC2CC2)(C(F)(F)F)O1 [EFAVIRENZ] | 7.70 |  |  |  |  | 
19 | O=C(O)c1ccccc1C(=O)NCCOC(=S)Nc1ccc(Cl)c(Cl)c1Cl |  | > 2.3 | > 100 | 4.36 | inactive | 
20 | O=C1c2ccccc2C(=O)N1CCOC(=S)Nc1c(F)cc(F)cc1F |  | > 50 | > 100 | 5.70 | inactive | 
21 | O=C(O)c1ccccc1C(=O)NCCOC(=S)Nc1c(F)c(F)cc(F)c1F |  | > 1.4 | > 100 | 4.15 | inactive | 
22 | O=C1c2ccccc2C(=O)N1CCOC(=S)Nc1ccc(F)cc1F |  | > 200 | > 100 | 6.30 | inactive | 
23 | CCCCNC(=S)OCCN1C(=O)c2ccccc2C1=O |  | > 13.9 | > 100 | 5.14 | inactive | 
24 | Cc1ccc2c(c1)C(=O)N(CCOC(=S)Nc1ccc(Cl)c(C(F)(F)F)c1)C2=O |  | 17.9 | 43 | 5.62 | inactive | 
25 | Cc1ccc(NC(=S)OCC(C)N2C(=O)c3ccc(C)cc3C2=O)cc1 (racemic) | 4.92 | 410 | 41 | 7.00 | inactive | 
